The species named for data set [1] is Mus musculus. The experiment in a line: Inhibition of Hedgehog signaling pathway in VDR-deficient mouse C3H10T1/2 cells assessed as change in CYP24A1 mRNA expression at 1 uM after 24 hrs by q-PCR analysis. Set-up: scale not given: the % may be the effect or the level left.
The species named for data set [2] is Mus musculus. The experiment in a line: Inhibition of Hedgehog signaling pathway in VDR-deficient mouse C3H10T1/2 cells assessed as reduction in oxysterol-induced Gli1 mRNA expression at 1 uM after 24 hrs by q-PCR analysis.
For data set [3], the species on record is Mus musculus. In words: Inhibition of Hedgehog signaling pathway in Sufu-deficient mouse C3H10T1/2 cells assessed as reduction in oxysterol-induced Gli1 mRNA expression at 1 uM after 24 hrs by q-PCR analysis.
Data set [4] addresses T1, Vitamin D3 receptor (Mus musculus) (UniProt P48281).
T1 sequence (whole entry): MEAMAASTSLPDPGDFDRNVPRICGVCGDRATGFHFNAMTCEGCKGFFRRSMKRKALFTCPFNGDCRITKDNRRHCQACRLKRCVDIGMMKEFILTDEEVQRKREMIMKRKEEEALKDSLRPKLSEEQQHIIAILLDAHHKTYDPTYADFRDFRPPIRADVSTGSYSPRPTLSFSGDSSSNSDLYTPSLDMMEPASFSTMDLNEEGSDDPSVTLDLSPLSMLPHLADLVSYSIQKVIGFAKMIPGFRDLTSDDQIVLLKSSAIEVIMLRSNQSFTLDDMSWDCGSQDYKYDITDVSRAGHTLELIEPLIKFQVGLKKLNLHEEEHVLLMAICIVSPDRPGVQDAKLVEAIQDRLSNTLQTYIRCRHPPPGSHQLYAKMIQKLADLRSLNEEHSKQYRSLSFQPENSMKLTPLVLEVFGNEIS
The experiment in a line: Activation of VDR in mouse C3H10T1/2 cells assessed as change in Cyp24A1 mRNA expression at 5 uM after 24 hrs by q-PCR analysis relative to control. Type of data set: cell-based.

Data set [5] is described as follows: Half life in rat liver homogenates. Type of data set: ADME, tissue-based.
The species entered for data set [6] is Mus musculus. The experiment in a line: Inhibition of Hedgehog signaling pathway in mouse C3H10T1/2 cells assessed as reduction in oxysterol-induced Gli1 mRNA expression at 1 uM after 24 hrs by q-PCR analysis relative to oxysterol alone. Type of data set: cell-based. Set-up: scale not given: the % may be the effect or the level left. In short, it runs like this: (§1)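 Gli1 transcription was induced in C3H10T1/2 cells by co-treating with 20(S)-OHC and 22(S)-OHC (5 µM each) plus analogue for 24 h. Gli1 mRNA was quantified by qPCR and expressed as % of the oxysterol-only control (set to 100%). Data are mean ± SEM of at least two separate experiments run in triplicate.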

The target in data set [7] is T1, Vitamin D3 receptor (Mus musculus). The experiment in a line: Activation of VDR in mouse ASZ001 cells assessed as change in Cyp24A1 mRNA expression at 1 uM after 48 hrs by q-PCR analysis relative to control. Type of data set: cell-based.
The species named for data set [8] is Mus musculus. The experiment in a line: Inhibition of Hedgehog signaling pathway in Sufu-deficient mouse C3H10T1/2 cells assessed as change in CYP24A1 mRNA expression at 1 uM after 24 hrs by q-PCR analysis. Details: scale not given: the % may be the effect or the level left.
Data set [9] relates to Medulloblastoma cell. In words: Antiproliferative activity against medulloblastoma cells derived from conditional patched knockout mouse after 48 hrs by [3H]-thymidine incorporation assay. Type of data set: functional. In short, it runs like this:
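Primary tumour cells from Math1-Cre;Ptc fl/fl medulloblastoma were isolated and cultured in vitro, then incubated with analogue for 48 h in a proliferation assay. GI50 is mean ± SEM of at least two separate experiments performed in triplicate.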
(Uptake of a labelled nucleoside into DNA is a usual measure of proliferation.)

Data set [10] addresses T2, Vitamin D3 receptor (Mus musculus, UniProt P48281).
T2 sequence (P48281 whole entry): T1 sequence (whole entry)
In words: Activation of VDR in mouse ASZ001 cells assessed as change in Cyp24A1 mRNA expression after 48 hrs by q-PCR analysis. Type of data set: cell-based. The method in brief: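 In ASZ001 cells, full dose-response Cyp24A1 mRNA measurement by qPCR was done relative to DMSO control (1.0). EC50 values are mean ± SEM of at least two separate experiments performed in triplicate.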

Data set [11] deals with T1, Vitamin D3 receptor (Mus musculus). In words: Activation of VDR in mouse C3H10T1/2 cells assessed as change in Cyp24A1 mRNA expression at 2.5 uM after 24 hrs by q-PCR analysis relative to control. Type of data set: cell-based.
The nature of data set [12]: Inhibition of Hedgehog signaling pathway in mouse ASZ001 cells assessed as reduction in […] Gli1 mRNA expression after 48 hrs by q-PCR analysis. Type of data set: cell-based. The settings on record: ASZ001, 48 h.
The nature of data set [13]: Inhibition of Hedgehog signaling pathway in mouse C3H10T1/2 cells assessed as reduction in oxysterol-induced Gli1 mRNA expression after 24 hrs by q-PCR analysis. Type of data set: cell-based. Particulars: C3H 10T1/2, 24 h.
Data set [14] is filed under the species Mus musculus. The experiment in a line: Inhibition of Hedgehog signaling pathway in mouse C3H10T1/2 cells assessed as reduction in oxysterol-induced Gli1 mRNA expression at 2.5 uM after 24 hrs by q-PCR analysis relative to oxysterol alone. Type of data set: cell-based. The method in brief: as §1
Data set [15] has as its target T1, Vitamin D3 receptor (Mus musculus). The experiment in a line: Activation of VDR in mouse ASZ001 cells assessed as change in Cyp24A1 mRNA expression at 2.5 uM after 48 hrs by q-PCR analysis relative to control. Type of data set: cell-based.
Data set [16] can be described thus: Kinetic solubility of the compound in pH 7.4 phosphate buffered saline. Type of data set: physicochemical. Particulars: read-out: Kinetic_solubility. In short, it runs like this:
(§2)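 Kinetic solubility was run in PBS at pH 4.0 and at pH 7.4 under a standard contract protocol. Compound concentration was measured by LC-MS/MS.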

For data set [17], the species on record is Mus musculus. The experiment in a line: Inhibition of Hedgehog signaling pathway in mouse C3H10T1/2 cells assessed as residual oxysterol-induced Gli1 mRNA expression at 5 uM after 24 hrs by q-PCR analysis relative to oxysterol alone.
The nature of data set [18]: Clearance in human liver microsomes assessed per mg protein at 1 uM by LC-MS/MS analysis. For orientation: Liver microsomes are vesicles of endoplasmic reticulum, rich in cytochrome P450 enzymes.
A short description of data set [19]: Half life in human liver microsomes at 1 uM by LC-MS/MS analysis. Particulars: microsomes.
A short description of data set [20]: Kinetic solubility of the compound in pH 4 phosphate buffered saline. Type of data set: physicochemical. The settings on record: read-out: Kinetic_solubility. The method in brief:
as §2

The species named for data set [21] is Mus musculus. In words: Inhibition of Hedgehog signaling pathway in Sufu-deficient mouse C3H10T1/2 cells assessed as reduction in oxysterol-induced Gli1 mRNA expression at 5 uM after 24 hrs by q-PCR analysis.
A short description of data set [22]: Inhibition of Hedgehog signaling pathway in VDR-deficient mouse C3H10T1/2 cells assessed as reduction in oxysterol-induced Gli1 mRNA expression after 24 hrs by q-PCR analysis. Particulars: C3H 10T1/2, 24 h.

Values after ≈ are worked out from the molar mass of the structure shown. Active and inactive are the calls of the source. No cut-off for these calls is given here.

Broadly, the half-life is the time in which the quantity being followed falls by half. One may read the GI50 as the concentration giving 50% growth inhibition. In general, EC50 refers to the concentration at which the effect is half-maximal. What is called IC50 is the concentration that inhibits the measured activity by half.

As to `C=C1/C(=C\C=C2/CCC[C@]3(C)[C@@H]([C@H](C)CCCC(C)(C)O)CC[C@@H]23)C[C@@H](O)C[C@@H]1O` [CALCITRIOL], the Activity in [1] is 530%; in [4], above 30000%; in [6] it was 30%; in data set [7], above 30000%; in data set [8], 590%. The inhibition entry in data set [2] and in data set [3] was “inactive” throughout. Further, in [5], the half-life is above 2 h. Besides, halving of growth in data set [9] (GI50) required 1400 nM.
As to `C=C1CC[C@H](O)C/C1=C/C=C1\CCC[C@]2(C)[C@@H]([C@H](C)CCCC(C)(C)O)CC[C@@H]12` [CALCIFEDIOL ANHYDROUS], the EC50 in [10] worked out at 600 nM. For the same compound, the values for the Activity in [11] and in [7] were above 30000% and 11000%, respectively. Besides, the IC50 was determined as 500 nM in data set [12] and 400 nM in [13]. Further, the % Gli1 activity in data set [14] came out at 9.2%.
For the compound `CC(C)CCC[C@@H](C)[C@H]1CC[C@H]2[C@H](CNc3ccc(O)cc3)CCC[C@]12C`, the Activity was 5.8% in data set [15] and 8.9% in data set [4]. Moreover, the solubility kinetic in [16] is 2.7 ng/mL (≈ 7.27 nM); in [20] it was 0.13 ng/mL (≈ 0.35 nM). Further, in data set [17], the % Gli1 activity was 1.9%. The CLH in data set [18] is below 3. This compound also had a half-life at 1 µM in data set [19] above 3.85 h. The IC50 in [12] and in [13] was 600 nM throughout. In [9], this compound had a GI50 of 2100 nM.
Consider `CS(=O)(=O)c1ccc(C(=O)Nc2ccc(Cl)c(-c3ccccn3)c2)c(Cl)c1` [VISMODEGIB], for which the % Gli1 activity in data set [17] amounted to 0.9%. Also, the inhibition result in data set [3] was “inactive”. The “Hedgehog inhibition activity call (active/not active)” value in data set [21] is “Active”. In addition, the IC50 in data set [12] stood at 40 nM; in data set [13], 82 nM.
On to `CCC(CC)(c1ccc(OCC(O)CO)c(C)c1)c1ccc(OCC(O)C(C)(C)C)c(C)c1` (stereo unspecified) [LG-190178], for which the Activity in data set [1] was determined as 250%; in data set [7] it was 13000%. Besides, the EC50 in [10] was determined as 7.7 nM. In addition, the results for the 50% inhibitory concentration (IC50) in data set [22], in [12] and in [13] were 1900 nM, 0.23 nM and 0.25 nM, respectively.
